In PMC4641816 (Journal of biomolecular screening, 2014):
Like-named read-outs stand apart in the source and are kept apart here.

What was measured:
[1] = test system: serotonin receptor; conditions: previous primary screens; ref PubChem AIDs 612 and 504916; cited from earlier work
[2] = previous primary screens at SRIMSC; ref PubChem AIDs 1859, 1931, 651959; cited from earlier work
[3] = target: recombinant CTSL1 (Fasciola hepatica, UniProt Q7JNQ9); experiment: Cathepsin L1; format: biochemical
[4] = target: PfM18AAP extracts (soluble freeze-thaw extracts of parasites) (Plasmodium falciparum, UniProt Q8I2J3); experiment: Malaria cell lysate assay; format: biochemical; conditions: at ≤5μM
Procedure, shortened: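 Human erythrocytes infected in vitro were washed in PBS and parasites released with saponin. Three freeze-thaw cycles followed and supernatant extracts were kept. Extracts were incubated with test compound plus CoCl2 and aminoacyl-NHMec substrate (given as both H-Glu- and H-Asp-NHMec). Decreased fluorescence from substrate cleavage was taken as inhibition. Vehicle and background controls were included.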

[5] = test system: P. falciparum infected red blood cells; experiment: Parasite growth assay; format: cell-based, Plasmodium falciparum; conditions: 10 μM test concentration
Procedure, shortened: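 Asexual erythrocytic-stage P. falciparum in infected RBCs was incubated with test compound at 10 µM in hypoxanthine-free medium, then 3H-hypoxanthine was added. 3H incorporation was measured after 48 h; reduced incorporation was scored as inhibition. Each plate held vehicle and uninfected-RBC background controls (DMSO ≤1%).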

[6] = test system: bacterial viability; conditions: previous primary screens, where tested; ref PubChem AIDs 449731, 651606; cited from earlier work
[7] = test system: mammalian cytotoxicity; conditions: previous primary screens, where tested; ref PubChem AIDs 1486, 1825; cited from earlier work
[8] = target: T1, purified recombinant PfM18AAP (Plasmodium falciparum, UniProt Q8I2J3); experiment: Ki determination and mode of inhibition; format: biochemical; conditions: for mode of inhibition of PfM18AAP: comparison of fits, Lineweaver-Burk plots
T1 sequence (Q8I2J3 1-570): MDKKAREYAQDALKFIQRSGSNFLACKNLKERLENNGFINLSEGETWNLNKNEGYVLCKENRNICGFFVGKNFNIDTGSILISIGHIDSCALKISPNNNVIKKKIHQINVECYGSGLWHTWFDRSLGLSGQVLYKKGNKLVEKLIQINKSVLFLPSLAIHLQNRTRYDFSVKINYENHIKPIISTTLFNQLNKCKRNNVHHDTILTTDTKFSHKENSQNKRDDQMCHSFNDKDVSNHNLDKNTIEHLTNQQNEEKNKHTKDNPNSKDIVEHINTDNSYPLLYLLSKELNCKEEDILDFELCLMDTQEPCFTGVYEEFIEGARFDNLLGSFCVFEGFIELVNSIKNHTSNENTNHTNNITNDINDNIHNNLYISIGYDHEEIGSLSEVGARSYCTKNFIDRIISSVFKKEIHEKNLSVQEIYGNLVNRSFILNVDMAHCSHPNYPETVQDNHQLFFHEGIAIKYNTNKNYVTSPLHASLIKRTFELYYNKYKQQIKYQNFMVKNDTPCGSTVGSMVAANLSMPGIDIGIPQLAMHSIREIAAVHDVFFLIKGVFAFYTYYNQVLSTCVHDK

[9] = test system: PfM18AAP; conditions: cited from earlier work

In the case of `CN1CCc2cccc3c2[C@@H]1Cc1ccc(O)c(O)c1-3.Cl.O` [CID 6852389, (S)-(+)-Apomorphine hydrochloride hydrate], the “activity in cell-based screens at SRIMSC (serotonin receptor screens)” value [1] is listed as “inactive in all cell-based screens tested at the SRIMSC, except for two serotonin receptor screens”, the “activity in similarly formatted enzymatic inhibition assays” value [2] is listed as “devoid of activity” and the IC50 ([3]; read-out: IC50 in CTSL1 titration experiments, 10 point titration, triplicate) is listed as > 59600 nM. The “efficacy in P. falciparum lysate assay” value [4] was 84%, the “inhibition in 3H hypoxanthine incorporation assay” value [5] was 87% and the “activity in bacterial viability screens” value [6] was “inactive”. For the same compound, the “activity in mammalian cytotoxicity screens” value [7] was “inactive”, the “mode of inhibition of PfM18AAP” value [8] was “non-competitive” and the Ki ([8]; read-out: Ki (non-linear regression), powder samples, substrate Glu-NHMec) was 3390 ± 360 nM.
For `Oc1ccc(CCNc2c3ccccc3nc3ccccc23)cc1O` [CID 23724194, 4-[2-(acridin-9-ylamino)ethyl]benzene-1,2-diol], the “activity in cell-based screens at SRIMSC (serotonin receptor screens)” value [1] is listed as “inactive in all cell-based screens tested at the SRIMSC, except for two serotonin receptor screens”, the “activity in similarly formatted enzymatic inhibition assays” value [2] is listed as “devoid of activity” and the IC50 [3] is listed as > 59600 nM. For the same compound, the “activity in bacterial viability screens” value [6] was “inactive”, the “activity in mammalian cytotoxicity screens” value [7] was “inactive” and the Ki [8] was 1350 ± 150 nM. The “mode of inhibition of PfM18AAP” value [8] was “non-competitive”.
In the case of `C[C@H](NC(=O)[C@H](Cc1ccccc1)NC(=O)OCc1ccccc1)C(=O)C=[N+]=[N-]` [Z-Phe-Ala diazomethylketone, Z-Phe-Ala-diazomethylketone, reference compound], the IC50 ([3]; read-out: IC50 of positive control in CTSL1 HTS assay, average, N=22 plates) is reported as 15.4 nM.
In the case of `[Cl-].[Cl-].[Zn+2]` [Zn(II), ZnCl2, reference compound], the “concentration at which PfM18AAP is inhibited” value [9] is given as > 1 mM.
For `[Cl-].[Cl-].[Co+2]` [cobalt], the “effect of metal ion on PfM18AAP activity” value [9] is listed as “enhanced”.
In the case of `[Mn+2]` [manganese], the “effect of metal ion on PfM18AAP activity” value [9] is listed as “enhanced”.
